In ChEMBL document CHEMBL3813698, “Hydrophobic substituents increase the potency of salacinol, a potent α-glucosidase inhibitor from Ayurvedic traditional medicine 'Salacia'” (Bioorg Med Chem, 2016):
pIC50: −log10 of the molar value.

What was measured:
[1] = biological target: T1, Sucrase-isomaltase, intestinal (Rattus norvegicus, UniProt P23739); experiment: Inhibition of rat small intestinal isomaltase using isomaltose as substrate incubated for 30 mins by glucose-oxidase method
In short: (§1)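 Rat small-intestinal α-glucosidases in 0.1 M maleate buffer (pH 6.0). Test sample dissolved in DMSO, diluted with maleate buffer (10% DMSO in sample solution; 2.5% final). Substrate solution concentrations were maltose 74 mM (maltase), sucrose 74 mM (sucrase) and isomaltose 7.4 mM (isomaltase). Substrate, sample and enzyme were mixed at 37 °C for 30 min, stopped by 2 min boiling, and glucose read by glucose oxidase.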

Maltase-glucoamylase = Maltase-glucoamylase (Homo sapiens, UniProt O43451); experiment: Inhibition of human small intestine microsomal maltase using maltose as substrate incubated for 30 mins by glucose-oxidase method
Maltase-glucoamylase, sequence (O43451 whole entry): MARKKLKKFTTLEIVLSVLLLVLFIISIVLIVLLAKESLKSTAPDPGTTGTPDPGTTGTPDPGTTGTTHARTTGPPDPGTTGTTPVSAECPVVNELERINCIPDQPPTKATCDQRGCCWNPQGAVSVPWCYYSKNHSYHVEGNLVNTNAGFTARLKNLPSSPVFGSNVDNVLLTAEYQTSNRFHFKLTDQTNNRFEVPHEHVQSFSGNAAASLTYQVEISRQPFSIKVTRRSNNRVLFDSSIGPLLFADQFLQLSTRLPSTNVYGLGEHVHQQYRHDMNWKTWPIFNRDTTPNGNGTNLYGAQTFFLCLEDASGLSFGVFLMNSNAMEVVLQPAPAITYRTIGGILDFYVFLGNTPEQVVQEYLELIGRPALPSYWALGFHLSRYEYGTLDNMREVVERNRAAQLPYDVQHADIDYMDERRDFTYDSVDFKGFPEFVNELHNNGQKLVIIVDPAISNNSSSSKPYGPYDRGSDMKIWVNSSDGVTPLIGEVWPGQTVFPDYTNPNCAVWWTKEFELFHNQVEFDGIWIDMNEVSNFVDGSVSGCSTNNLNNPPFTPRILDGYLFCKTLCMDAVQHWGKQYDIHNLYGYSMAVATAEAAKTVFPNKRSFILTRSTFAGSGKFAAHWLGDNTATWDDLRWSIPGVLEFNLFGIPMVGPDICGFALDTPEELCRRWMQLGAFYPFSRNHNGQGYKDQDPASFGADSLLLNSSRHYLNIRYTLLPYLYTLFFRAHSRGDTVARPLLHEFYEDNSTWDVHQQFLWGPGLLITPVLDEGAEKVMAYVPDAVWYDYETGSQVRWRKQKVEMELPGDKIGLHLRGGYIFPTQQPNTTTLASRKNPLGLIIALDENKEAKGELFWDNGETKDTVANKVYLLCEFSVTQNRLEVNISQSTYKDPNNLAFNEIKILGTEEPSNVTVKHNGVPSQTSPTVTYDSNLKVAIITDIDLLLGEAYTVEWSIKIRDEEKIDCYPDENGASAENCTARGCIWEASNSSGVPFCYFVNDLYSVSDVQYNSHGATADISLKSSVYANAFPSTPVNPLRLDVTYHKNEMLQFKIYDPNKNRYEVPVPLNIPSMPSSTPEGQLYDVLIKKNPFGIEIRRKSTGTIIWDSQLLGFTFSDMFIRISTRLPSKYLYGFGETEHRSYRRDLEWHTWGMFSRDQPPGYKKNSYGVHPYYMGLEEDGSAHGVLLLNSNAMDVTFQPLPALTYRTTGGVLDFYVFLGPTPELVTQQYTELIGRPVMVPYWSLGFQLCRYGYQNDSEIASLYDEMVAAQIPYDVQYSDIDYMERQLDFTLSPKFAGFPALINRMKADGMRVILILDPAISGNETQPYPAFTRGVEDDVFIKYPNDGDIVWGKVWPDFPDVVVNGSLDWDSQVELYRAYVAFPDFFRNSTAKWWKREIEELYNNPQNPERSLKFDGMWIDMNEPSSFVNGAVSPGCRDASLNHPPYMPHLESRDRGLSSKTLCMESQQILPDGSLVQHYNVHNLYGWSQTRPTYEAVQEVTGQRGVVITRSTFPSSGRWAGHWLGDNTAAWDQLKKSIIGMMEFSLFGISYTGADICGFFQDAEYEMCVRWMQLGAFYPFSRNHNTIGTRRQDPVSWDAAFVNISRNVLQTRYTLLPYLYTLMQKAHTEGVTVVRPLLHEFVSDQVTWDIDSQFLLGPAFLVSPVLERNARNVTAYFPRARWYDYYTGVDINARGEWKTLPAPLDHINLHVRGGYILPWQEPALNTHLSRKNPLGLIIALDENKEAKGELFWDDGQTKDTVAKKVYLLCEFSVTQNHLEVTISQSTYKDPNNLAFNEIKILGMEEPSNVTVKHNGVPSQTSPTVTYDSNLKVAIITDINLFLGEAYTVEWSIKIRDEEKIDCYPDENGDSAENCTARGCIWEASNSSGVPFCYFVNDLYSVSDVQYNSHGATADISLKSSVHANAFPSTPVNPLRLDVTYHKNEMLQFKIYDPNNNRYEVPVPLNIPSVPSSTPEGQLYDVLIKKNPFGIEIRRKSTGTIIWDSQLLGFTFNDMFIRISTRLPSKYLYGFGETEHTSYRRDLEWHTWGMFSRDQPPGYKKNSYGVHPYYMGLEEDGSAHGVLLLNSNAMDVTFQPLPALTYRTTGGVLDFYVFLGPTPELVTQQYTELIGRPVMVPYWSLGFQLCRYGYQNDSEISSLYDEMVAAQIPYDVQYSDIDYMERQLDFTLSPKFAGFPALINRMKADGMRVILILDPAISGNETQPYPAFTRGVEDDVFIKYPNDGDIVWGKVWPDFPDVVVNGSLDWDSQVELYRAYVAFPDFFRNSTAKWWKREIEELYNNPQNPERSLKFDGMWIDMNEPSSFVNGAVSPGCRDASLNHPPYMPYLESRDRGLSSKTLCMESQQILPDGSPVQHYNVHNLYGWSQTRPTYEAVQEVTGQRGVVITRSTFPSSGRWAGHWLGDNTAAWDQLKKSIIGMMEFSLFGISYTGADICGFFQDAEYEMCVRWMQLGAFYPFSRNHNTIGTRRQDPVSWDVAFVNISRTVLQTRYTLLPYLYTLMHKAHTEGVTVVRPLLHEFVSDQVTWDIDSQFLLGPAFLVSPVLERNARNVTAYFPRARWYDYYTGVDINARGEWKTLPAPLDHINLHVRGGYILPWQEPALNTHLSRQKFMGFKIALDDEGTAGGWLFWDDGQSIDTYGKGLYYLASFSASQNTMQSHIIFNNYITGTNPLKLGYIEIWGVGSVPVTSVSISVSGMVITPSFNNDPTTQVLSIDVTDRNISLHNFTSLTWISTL
In short: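 Enzyme was human small-intestinal microsome in 0.1 M maleate buffer (pH 6.0), with maltose as substrate. Test sample was dissolved in DMSO and diluted in maleate buffer. Sample, substrate and enzyme were incubated at 37 °C for 30 min, stopped by boiling for 2 min, and glucose measured by the glucose-oxidase method.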

[2] = biological target: T1, Sucrase-isomaltase, intestinal; experiment: Inhibition of rat small intestinal sucrase using sucrose as substrate incubated for 30 mins by glucose-oxidase method; in short: as §1
[3] = Inhibition of rat small intestinal maltase using maltose as substrate incubated for 30 mins by glucose-oxidase method; in short: as §1

T1 sequence (P23739 1-1013 limits assumed): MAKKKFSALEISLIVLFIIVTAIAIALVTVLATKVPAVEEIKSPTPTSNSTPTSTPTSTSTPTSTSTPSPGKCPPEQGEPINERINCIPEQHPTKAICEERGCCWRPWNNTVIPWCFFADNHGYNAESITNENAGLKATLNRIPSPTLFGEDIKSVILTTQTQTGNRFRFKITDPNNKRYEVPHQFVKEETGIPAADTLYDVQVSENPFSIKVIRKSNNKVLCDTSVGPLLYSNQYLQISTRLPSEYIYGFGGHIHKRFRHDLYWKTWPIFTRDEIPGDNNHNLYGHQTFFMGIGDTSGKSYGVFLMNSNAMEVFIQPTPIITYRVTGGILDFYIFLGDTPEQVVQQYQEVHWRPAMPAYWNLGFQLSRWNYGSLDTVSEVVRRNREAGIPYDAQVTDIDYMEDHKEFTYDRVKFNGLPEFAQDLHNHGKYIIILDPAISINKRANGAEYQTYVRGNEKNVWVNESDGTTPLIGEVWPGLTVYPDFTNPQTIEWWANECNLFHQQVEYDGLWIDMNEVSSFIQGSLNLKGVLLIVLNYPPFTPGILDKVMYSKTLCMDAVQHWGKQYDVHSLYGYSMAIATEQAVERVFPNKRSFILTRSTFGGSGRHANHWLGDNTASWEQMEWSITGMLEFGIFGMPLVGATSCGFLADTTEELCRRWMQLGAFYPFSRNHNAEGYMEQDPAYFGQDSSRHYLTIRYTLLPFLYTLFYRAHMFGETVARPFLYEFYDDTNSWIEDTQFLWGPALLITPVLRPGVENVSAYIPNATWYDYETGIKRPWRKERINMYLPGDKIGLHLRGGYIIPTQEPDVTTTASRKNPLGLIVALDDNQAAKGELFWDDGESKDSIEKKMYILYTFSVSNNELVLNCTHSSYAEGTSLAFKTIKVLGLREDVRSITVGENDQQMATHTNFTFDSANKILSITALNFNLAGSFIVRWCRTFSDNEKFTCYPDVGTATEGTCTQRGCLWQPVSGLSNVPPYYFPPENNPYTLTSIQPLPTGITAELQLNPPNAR
T1 sequence (P23739 1014-1841 limits assumed): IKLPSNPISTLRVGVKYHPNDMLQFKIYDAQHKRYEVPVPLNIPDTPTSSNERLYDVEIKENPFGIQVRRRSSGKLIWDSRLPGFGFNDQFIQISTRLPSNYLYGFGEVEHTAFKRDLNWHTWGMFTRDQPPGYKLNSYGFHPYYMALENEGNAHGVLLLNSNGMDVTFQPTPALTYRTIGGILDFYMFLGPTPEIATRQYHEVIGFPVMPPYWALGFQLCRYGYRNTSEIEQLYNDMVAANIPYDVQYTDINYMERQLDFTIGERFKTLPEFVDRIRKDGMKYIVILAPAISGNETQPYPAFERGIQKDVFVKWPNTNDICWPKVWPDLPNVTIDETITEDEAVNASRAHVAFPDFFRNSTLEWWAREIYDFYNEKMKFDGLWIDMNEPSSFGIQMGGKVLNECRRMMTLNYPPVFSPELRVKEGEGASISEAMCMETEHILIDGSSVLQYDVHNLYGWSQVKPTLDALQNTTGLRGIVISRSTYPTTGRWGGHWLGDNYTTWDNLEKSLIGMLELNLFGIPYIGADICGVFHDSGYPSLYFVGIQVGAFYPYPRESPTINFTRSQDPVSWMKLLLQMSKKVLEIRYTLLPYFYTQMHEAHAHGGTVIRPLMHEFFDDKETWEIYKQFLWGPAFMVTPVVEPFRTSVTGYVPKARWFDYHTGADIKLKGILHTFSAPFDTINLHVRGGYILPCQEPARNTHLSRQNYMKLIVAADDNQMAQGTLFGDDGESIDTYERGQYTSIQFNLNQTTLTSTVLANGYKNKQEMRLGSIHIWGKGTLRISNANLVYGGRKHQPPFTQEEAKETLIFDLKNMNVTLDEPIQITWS

pIC50 [1] | pIC50 (Maltase-glucoamylase) | pIC50 [2] | pIC50 [3] | SMILES
6.57 | 6.02 | 6.92 | – | CCO[C@@H](CO)[C@H](O)C[S+]1C[C@@H](O)[C@H](O)[C@H]1CO (some centres undefined)
6.47 | 6.16 | 7.05 | 6.10 | CC(C)CO[C@@H](CO)[C@H](O)C[S+]1C[C@@H](O)[C@H](O)[C@H]1CO (some centres undefined)
6.41 | 5.70 | 6.34 | 5.28 | CO[C@@H](CO)[C@H](O)C[S+]1C[C@@H](O)[C@H](O)[C@H]1CO (some centres undefined)
6.60 | 6.19 | 6.62 | 6.10 | CCCCCCCO[C@@H](CO)[C@H](O)C[S+]1C[C@@H](O)[C@H](O)[C@H]1CO (some centres undefined)
– | 5.89 | – | – | OCC(CO)N[C@H]1C[C@](O)(CO)[C@@H](O)[C@H](O)[C@H]1O [VOGLIBOSE]
– | – | – | 5.09 | OCCN1C[C@H](O)[C@@H](O)[C@H](O)[C@H]1CO [MIGLITOL]
5.89 | – | 5.80 | 5.28 | O=S(=O)([O-])O[C@@H](CO)[C@H](O)C[S+]1C[C@@H](O)[C@H](O)[C@H]1CO (some centres undefined)
6.33 | 5.82 | 6.30 | – | CCCCCO[C@@H](CO)[C@H](O)C[S+]1C[C@@H](O)[C@H](O)[C@H]1CO (some centres undefined)
6.55 | 6.33 | 7.05 | 6.52 | CC(C)(C)CO[C@@H](CO)[C@H](O)C[S+]1C[C@@H](O)[C@H](O)[C@H]1CO (some centres undefined)
6.68 | 6.82 | 7.38 | 6.89 | O=[N+]([O-])c1ccccc1CO[C@@H](CO)[C@H](O)C[S@@+]1C[C@@H](O)[C@H](O)[C@H]1CO
6.02 | 5.96 | 5.89 | 5.98 | CCCCCCCCCCCCCO[C@@H](CO)[C@H](O)C[S+]1C[C@@H](O)[C@H](O)[C@H]1CO (some centres undefined)
6.52 | 5.05 | 5.89 | 5.10 | OC[C@@H]1[C@@H](O)[C@H](O)C[S+]1C[C@@H](O)[C@@H](O)CO (some centres undefined)
